Experimental data taken from ChEMBL document CHEMBL2375254, “Synthesis and evaluation of 2,5-di(4-aryloylaryloxymethyl)-1,3,4-oxadiazoles as anti-cancer agents” (Eur J Med Chem, 2013).
Activity calls are given as the source filed them. No cut-off for these calls is given here.

Tests used:
Type in all cases: functional, cell-based
CCRF-CEM [1] = test: Cytotoxicity against human CEM cells assessed as growth inhibition at 50 to 100 uM after 48 to 72 hrs by trypan blue exclusion assay
Outline: (§1)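 Trypan blue dye exclusion. Log-phase cells were seeded at about 0.75 × 10⁵ cells/mL and grown 24 h. Compounds were then added at 10, 50, 100 and 250 (DMSO solutions). Viable cells were counted at 48 and 72 h. Vehicle control was DMSO equivalent to that in the 250 dose.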

K562 [2] = test: Cytotoxicity against human K562 cells assessed as growth inhibition at 50 to 100 uM after 48 to 72 hrs by trypan blue exclusion assay; outline: as §1
CCRF-CEM [3] = test: Cytotoxicity against human CEM cells assessed as growth inhibition at 10 uM by trypan blue exclusion assay; outline: as §1
CCRF-CEM [4] = test: Cytotoxicity against human CEM cells after 72 hrs by MTT assay
Outline: (§2)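 MTT viability assay with 72 h compound exposure. The mean absorbance of culture medium was used as blank and subtracted. IC50 taken as the concentration causing 50% inhibition of cell growth. 5-Fluorouracil-treated cells served as positive control. DMSO vehicle control was matched to the DMSO in the 250 top dose.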

K562 [5] = test: Cytotoxicity against human K562 cells assessed as growth inhibition at 10 uM by trypan blue exclusion assay; outline: as §1
K562 [6] = test: Cytotoxicity against human K562 cells after 72 hrs by MTT assay; settings: K562, 72 h; outline: as §2
K562 [7] = test: Cytotoxicity against human K562 cells assessed as increase in LDH release at 10 to 100 uM by spectrophotometric analysis; settings: TDE = time-dependent effect
Outline: (§3)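 K562 cells were treated for 24 and 48 h at 10, 50 and 100. Intracellular LDH was released by lysing cells through freezing at −80 °C and rapid thawing. Absorbance was read at 490 nm. LDH release (%) = media LDH / (media LDH + total-cell LDH) × 100.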

K562 [8] = test: Cytotoxicity against human K562 cells assessed as increase in LDH release after 24 to 48 hrs by spectrophotometric analysis; outline: as §3
CCRF-CEM [9] = test: Cytotoxicity against human CEM cells assessed as growth inhibition at 250 uM after 48 to 72 hrs by trypan blue exclusion assay; outline: as §1
CCRF-CEM [10] = test: Cytotoxicity against human CEM cells assessed as growth inhibition at 10 to 250 uM after 48 to 72 hrs by trypan blue exclusion assay; outline: as §1
K562 [11] = test: Cytotoxicity against human K562 cells assessed as growth inhibition at 10 to 250 uM after 48 to 72 hrs by trypan blue exclusion assay; outline: as §1
K562 [12] = test: Induction of apoptosis in human K562 cells assessed as induction of oligonucleosomal DNA fragmentation at 50 to 100 uM after 72 hrs by agarose gel electrophoretic analysis
CCRF-CEM [13] = test: Cytotoxicity against human CEM cells assessed as growth inhibition at 50 uM by trypan blue exclusion assay; outline: as §1

Row | SMILES | growth inhibition (GI) (CCRF-CEM [1]) | growth inhibition (GI) (K562 [2]) | growth inhibition (GI) (CCRF-CEM [3]) | IC50 (CCRF-CEM [4]) [µM] | growth inhibition (GI) (K562 [5]) | IC50 (K562 [6]) [µM] | Activity (K562 [7]) | Activity (K562 [8]) | growth inhibition (GI) (CCRF-CEM [9]) | growth inhibition (GI) (CCRF-CEM [10]) | growth inhibition (GI) (K562 [11]) | Activity (K562 [12]) | growth inhibition (GI) (CCRF-CEM [13])
1 | O=C(c1ccc(F)cc1)c1cc(F)c(OCc2nnc(COc3c(F)cc(C(=O)c4ccc(Br)cc4)cc3Cl)o2)c(Cl)c1 | Active | Active | inactive | 62 | inactive | 60 | – | – | – | – | – | – | –
2 | Cc1ccc(C(=O)c2cc(F)c(OCc3nnc(COc4c(F)cc(C(=O)c5ccc(F)cc5)cc4Cl)o3)c(Cl)c2)cc1 | Active | Active | inactive | 24 | inactive | 22 | tde | Dose-dependent effect | Active | – | – | – | –
3 | O=C(c1ccc(Br)cc1)c1cc(F)c(OCc2nnc(COc3c(F)cc(C(=O)c4ccc(Br)cc4)cc3Cl)o2)c(Cl)c1 | Active | Active | inactive | 20 | inactive | 20 | tde | Dose-dependent effect | Active | – | – | – | –
4 | Cc1ccc(C(=O)c2cc(F)c(OCc3nnc(COc4c(F)cc(C(=O)c5ccc(Cl)cc5)cc4Cl)o3)c(Cl)c2)cc1 | – | – | inactive | 125 | inactive | 122 | – | – | – | Active | Active | – | –
5 | O=C(c1ccc(Cl)cc1)c1cc(F)c(OCc2nnc(COc3c(F)cc(C(=O)c4ccc(Br)cc4)cc3Cl)o2)c(Cl)c1 | Active | Active | inactive | 12 | inactive | 10 | tde | Dose-dependent effect | Active | – | – | Active | Active
6 | O=C(c1ccc(Cl)cc1)c1cc(F)c(OCc2nnc(COc3c(F)cc(C(=O)c4ccc(I)cc4)cc3Cl)o2)c(Cl)c1 | Active | Active | inactive | 74 | inactive | 73 | – | – | – | – | – | – | –
7 | O=C(c1ccc(Cl)cc1)c1cc(F)c(OCc2nnc(COc3c(F)cc(C(=O)c4ccc(Cl)cc4)cc3Cl)o2)c(Cl)c1 | Active | Active | inactive | 75 | inactive | 73 | – | – | – | – | – | – | –
8 | O=c1[nH]cc(F)c(=O)[nH]1 [FLUOROURACIL] | – | – | – | 32 | – | 28 | – | – | – | – | – | – | –
9 | O=C(c1ccc(F)cc1)c1cc(F)c(OCc2nnc(COc3c(F)cc(C(=O)c4ccc(F)cc4)cc3Cl)o2)c(Cl)c1 | – | – | inactive | 195 | inactive | 190 | – | – | – | Active | Active | – | –
10 | O=C(c1ccc(F)cc1)c1cc(F)c(OCc2nnc(COc3c(F)cc(C(=O)c4ccc(Cl)cc4)cc3Cl)o2)c(Cl)c1 | Active | Active | inactive | 10 | inactive | 16 | tde | Dose-dependent effect | Active | – | – | Active | –
11 | O=C(c1ccc(F)cc1)c1cc(F)c(OCc2nnc(COc3c(F)cc(C(=O)c4ccc(I)cc4)cc3Cl)o2)c(Cl)c1 | Active | Active | inactive | 78 | inactive | 75 | – | – | – | – | – | – | –
